Experimental findings from ChEMBL document CHEMBL1148894, “Triterpene saponins from the roots of Clematis chinensis” (J Nat Prod, 2004) are described below.

The subject of assay [1] is HL-60. Kind of assay: Cytotoxicity against human HL60 cells at 20 uM after 72 hrs by MTT assay. The format is functional, cell-based. (Tetrazolium dyes change colour on reduction, which living cells bring about.)
The subject of assay [2] is HL-60. Kind of assay: Cytotoxicity against human HL60 cells after 72 hrs by MTT assay. It is filed as functional, cell-based. Particulars: HL-60, 72 h. An outline of the steps: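 HL-60 cells (JCRB 0085) grown in RPMI 1640 with heat-inactivated 10% FBS, L-glutamine, penicillin and streptomycin. Seeded at 4 × 10^4 cells/mL, preincubated 24 h at 37 °C in 5% CO2. Samples added in EtOH-H2O (1:1) to final 0.1-50 µg/mL, with vehicle controls, then incubated 72 h. MTT added for 4 h, formazan dissolved in DMSO, A550 read. Done in triplicate; IC50 is the 50% drop in viable cells.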

Assay [3] can be described thus: Cytotoxicity against human BSY1 cells. The format is functional. To be noted: BSY-1, read-out: LC50 (the source's name).
Assay [4] deals with U-251. Kind of assay: Cytotoxicity against human U251 cells. It is filed as functional. To be noted: read-out: LC50 (the source's name).
The subject of assay [5] is SF-295. Kind of assay: Cytotoxicity against human SF295 cells. It is filed as functional. Particulars: read-out: LC50 (the source's name).
Assay [6] deals with PC-3. Kind of assay: Cytotoxicity against human PC3 cells. Particulars: read-out: LC50 (the source's name). The format is functional.
Assay [7] has as its system NCI-H460. Kind of assay: Cytotoxicity against human NCI-H460 cells. It is filed as functional. Particulars: read-out: LC50 (the source's name).
Assay [8] relates to OVCAR-3. Kind of assay: Cytotoxicity against human OVCAR-3 cells. Particulars: read-out: LC50 (the source's name). The format is functional.
Assay [9] has as its system OVCAR-8. Kind of assay: Cytotoxicity against human OVCAR8 cells. The format is functional. To be noted: read-out: LC50 (the source's name).
Assay [10] has as its system MKN-28. Kind of assay: Cytotoxicity against human MKN28 cells. It is filed as functional. To be noted: read-out: LC50 (the source's name).

Activity calls are given as the source filed them. No cut-off for these calls is given here.

As to `C[C@@H]1O[C@@H](OC[C@H]2O[C@@H](O[C@H]3[C@H](O)[C@@H](O)[C@H](O[C@@H]4CO[C@@H](O[C@@H]5[C@@H](O)[C@H](C)O[C@@H](O[C@H]6[C@H](O[C@H]7CC[C@]8(C)[C@H]9CC=C%10[C@@H]%11CC(C)(C)CC[C@]%11(C(=O)O[C@@H]%11O[C@H](CO[C@@H]%12O[C@H](CO)[C@@H](O[C@@H]%13O[C@@H](C)[C@H](O)[C@@H](O)[C@H]%13O)[C@H](O)[C@H]%12O)[C@@H](O)[C@H](O)[C@H]%11O)CC[C@@]%10(C)[C@]9(C)CC[C@H]8C7(C)C)OC[C@H](O)[C@@H]6O)[C@@H]5O)[C@H](O)[C@@H]4O)O[C@@H]3CO)[C@H](O)[C@@H](O)[C@@H]2O)[C@H](O)[C@H](O)[C@H]1O`, the result in assay [1] was inactive.

Regarding `C[C@@H]1O[C@@H](OC[C@H]2O[C@@H](O[C@H]3[C@H](O)[C@@H](O)[C@H](O[C@@H]4CO[C@@H](O[C@@H]5[C@@H](O)[C@H](C)O[C@@H](O[C@H]6[C@H](O[C@H]7CC[C@]8(C)[C@H]9CC=C%10[C@@H]%11CC(C)(C)CC[C@]%11(C(=O)O)CC[C@@]%10(C)[C@]9(C)CC[C@H]8C7(C)C)OC[C@H](O)[C@@H]6O)[C@@H]5O)[C@H](O)[C@@H]4O)O[C@@H]3CO)[C@H](O)[C@@H](O)[C@@H]2O)[C@H](O)[C@H](O)[C@H]1O`, the IC50 (usually the concentration at which inhibition is half-maximal) in [2] was 2.8 µM. In addition, the CC50 in assay [3] came to 5.9 µM; in assay [4], 6.3 µM; in assay [5], 6 µM; in [6], 6 µM; in assay [7], 40 µM; in assay [8] it was 47 µM. For the same compound, the CC50 came to 71 µM in assay [9] and 30 µM in assay [10].

As to `C[C@@H]1O[C@@H](O[C@H]2[C@H](O[C@H]3CC[C@]4(C)[C@H]5CC=C6[C@@H]7CC(C)(C)CC[C@]7(C(=O)O)CC[C@@]6(C)[C@]5(C)CC[C@H]4C3(C)C)OC[C@H](O)[C@@H]2O)[C@H](O)[C@H](O[C@@H]2OC[C@@H](O)[C@@H](O)[C@H]2O)[C@H]1O`, 2.3 µM corresponded to half-maximal inhibition in [2] (IC50).
